From PubChem
CHOP inhibitor: inhibitors of CHOP promoter induction, primary screen, cell-based, unfolded protein response, luciferase reporter | CHO-K1 CHOP-promoter luciferase, tunicamycin-induced, 15-18 h | inhibition, % at 10 µM | 220,000 compounds, 3.8% hits | AID 2732, 2010;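 active means compounds that reduced the stress-induced luciferase reporter signal by more than about 70% of percent inhibition, limit read from the data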
EBV gp42 block: Epstein-Barr virus gp42 inhibitors, primary screen, biochemical, uHTS, fluorescence polarization; Glycoprotein 42 (Epstein-Barr virus (strain AG876)), Q1HVG2; Fluorescence polarization binding assay, mP read-out; inhibition, % (tested at 21.74 µM); 220,000 compounds, 0.42% hits; AID 1085, 2008; in the data active means inhibition above about 50%
Target sequence (Q1HVG2 whole entry, looked up): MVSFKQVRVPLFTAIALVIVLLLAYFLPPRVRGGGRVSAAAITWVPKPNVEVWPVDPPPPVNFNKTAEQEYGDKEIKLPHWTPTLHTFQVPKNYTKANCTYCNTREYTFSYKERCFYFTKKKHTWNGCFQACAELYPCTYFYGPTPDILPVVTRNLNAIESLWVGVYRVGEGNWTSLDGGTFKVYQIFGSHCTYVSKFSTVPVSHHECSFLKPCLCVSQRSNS
NR3A LBD binder: binders of NR3A ligand-binding domain, primary screen, biophysical, differential scanning fluorimetry, uHTS. Glutamate receptor ionotropic, NMDA 3A (GRIN3A) ligand-binding domain. NR3A LBD differential scanning fluorimetry, Tm shift; 0% = protein alone, 100% = glycine-bound protein. Tm shift relative to glycine control, % at 25 µM. 340,000 compounds, 2.5% hits. AID 1259313, 2017;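 active means melting temperature shift of at least 10% of the positive control shift, at one fixed dose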
MPTP block: mitochondrial permeability transition pore inhibitors, primary screen, biochemical, isolated mouse mitochondria, absorbance; Ca2+ swelling absorbance, 30 min; inhibition, % at 10 µM; 360,000 compounds, 1.4% hits;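 active means inhibition of 50% or more, scaled per plate between neutral and stimulator controls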
TbMetRS inhib: T. brucei MetRS inhibitors, primary screen, biochemical, luminescence; 360,000 compounds, 0.4% hits; inhibition, % at 11.9 µM; methionyl-tRNA synthetase (Trypanosoma brucei brucei); purified T. brucei MetRS, ATP depletion, Kinase-Glo luminescence;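 active means inhibition above a per-plate cutoff of the control wells' mean inhibition plus 3 SD, cut at about 5.5% in these data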
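Material – parasite MetRS enzyme · Medium – HEPES-MgCl2-KCl buffer plus DTT, spermine, BSA, pyrophosphatase · Reagent – ATP, methionine and E. coli bulk tRNA substrates · Times – 15 min enzyme-compound preincubation, 2 h reaction, 10 min detection, 25 °C · Measured by – luminescence of leftover ATP · Evaluation – percent inhibition relative to median high and low control wells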
WT yeast gro inh: growth inhibition of WT strain, primary screen, mitochondrial fusion inhibitor project, WT and mutant strains, chemical genetic; mitochondrial fusion phenotypic screen; inhibition, % at 10 µM; 190,000 compounds, 2.1% hits; AID 1362, 2008; in the data active means inhibition above about 58%; tested in S. cerevisiae
Rh123 counter: fluorescence retest of MPTP screen hits in isolated mitochondria, single concentration; membrane potential, Rhodamine 123 fluorescence; 5,000 compounds, 78% hits; AID 624504, 2012; shares compounds with MPTP block; inhibition, % at 10 µM; in the data active means inhibition above about 22%
MPTP swell DR: mitochondrial permeability transition pore inhibitors, dose response, biochemical, absorbance, uHTS hits | shares compounds with MPTP block | isolated mitochondria swelling | IC50, µM | 780 compounds, 58% hits | AID 651561, 2012; in the data active means IC50 below about 20 µM
MPTP cs DR: fluorescent counter-screen in isolated mitochondria, dose response, counter-screen for MPTP inhibitor project, biochemical, fluorescence, uHTS hits | shares compounds with MPTP block | isolated mitochondria counterscreen, fluorescence read-out | IC50, µM | 780 compounds, 49% hits | AID 651564, 2012; in the data active means IC50 below about 80 µM
Of the large screens only hits and unclear results are named; the others gave an inactive call (follow-up assays come after a bar, where shown). Most compounds without a hit are left out; they make up all but 6.4% or so of the library.

COCC1CCCN(C(=O)c2cc(COc3ccc4ncccc4c3)on2)C1 (stereo not given)	MPTP block 95 (no result: CHOP inhibitor, EBV gp42 block, WT yeast gro inh) | Rh123 counter 97
Cc1nonc1NC(=O)CSc1nc(CCC2CCCC2)nc2ccccc12	MPTP block 66 (no result: WT yeast gro inh) | Rh123 counter 82
Cc1cc2oc(=O)cc(Cn3ccnc3)c2cc1C	none
O=C1NN(c2cccc(Br)c2)C(=O)/C1=C/c1ccc(-c2cc([N+](=O)[O-])ccc2O)o1	CHOP inhibitor 104, EBV gp42 block 101, NR3A LBD binder 13, MPTP block 79 (no result: WT yeast gro inh) | Rh123 counter inactive
COc1ccc(CCNC(=O)C2CC3Cn4c(nc5cc(Cl)c(Cl)cc54)C3N2C)cc1 (stereo not given)	none (no result: WT yeast gro inh)
COc1ccc(-c2nnn(CC(=O)N3CCN(c4ccc(F)cc4)CC3)n2)cc1	none (no result: WT yeast gro inh)
O=C(Nc1csc([N+](=O)[O-])c1)Nc1ccccc1Cl	NR3A LBD binder 39, MPTP block 89 (no result: WT yeast gro inh) | Rh123 counter 80
O=C(COc1ccccc1)Nc1ccc2[nH]ncc2c1	none (no result: CHOP inhibitor, EBV gp42 block, WT yeast gro inh)
COc1cccc(N2CCN(S(=O)(=O)c3cc4c(cc3C)N(C)CCO4)CC2)c1	none (no result: CHOP inhibitor, EBV gp42 block, WT yeast gro inh)
CN1/C(=C\C=C2/SC(=S)N(CC(=O)O)C2=O)C(C)(C)c2ccccc21	MPTP block 75.1 | Rh123 counter inactive
O=C(Nc1cccc(F)c1)Nc1cccc(Cl)c1	NR3A LBD binder 42, MPTP block 88 (no result: CHOP inhibitor, EBV gp42 block, WT yeast gro inh) | Rh123 counter 80
CCCc1nc2ccc(C)cn2c1Cc1cccc(F)c1	none (no result: CHOP inhibitor, EBV gp42 block, NR3A LBD binder, WT yeast gro inh)
FC(F)Oc1ccc(NC(=S)NNc2ccnc3cc(Cl)ccc23)cc1	MPTP block 101 | Rh123 counter 65
Cc1cccc(-c2noc(CNC(=O)Nc3ccc(F)cc3)n2)c1	MPTP block 59 | Rh123 counter 71
O=C(c1ccc2c(c1)OCO2)N1CCN(c2ccc(C(F)(F)F)cn2)CC1	none
CC(NC(=S)Nc1cccc(C(F)(F)F)c1)C(C)(C)C (stereo not given)	MPTP block 94, WT yeast gro inh 70 | Rh123 counter 95
CCNC(=S)N/N=C/c1cccc(/C=N/NC(=S)NCC)c1	none
Cc1ccc(NC(=O)/C(C#N)=C/c2cc(C)n(-c3ccc(N4CCOCC4)c([N+](=O)[O-])c3)c2C)c(C)c1	none
CCC(C)(C)NC(=O)C(c1cccn1C)N(C(=O)Cn1nnc2ccccc21)c1ccc(NC(C)=O)cc1 (stereo not given)	none
O=C(NCc1ccc2c(c1)OCO2)c1ccc(CS(=O)(=O)Cc2cccc(Cl)c2)o1	none
Cc1nn(C(C)(C)C)c(C)c1/C=N/OC(=O)Nc1ccc(Cl)c(Cl)c1	MPTP block 73 (no result: WT yeast gro inh) | Rh123 counter 76
O=C(COC(=O)c1cc(Br)c(Br)s1)NCCC1=CCCCC1	none
CCn1c(C)nnc1SCC(=O)Nc1ccccc1OC	none (no result: CHOP inhibitor, EBV gp42 block, WT yeast gro inh)
Cc1ccc(NS(=O)(=O)c2ccc(C(=O)NC3CCN(Cc4ccccc4)CC3)cc2)cc1	MPTP block 60 (no result: CHOP inhibitor, EBV gp42 block, WT yeast gro inh) | Rh123 counter 22
Cc1cccc(C(=O)N/N=C/c2ccc[nH]2)c1	none
CSc1ccc2c(c1)N(CCC1CCCCN1C)c1ccccc1S2 (stereo not given)	MPTP block 85 | Rh123 counter inactive | MPTP swell DR 4.8 | MPTP cs DR 56
CC1CN(S(=O)(=O)N(C)C)CCN1S(=O)(=O)N(C)C (stereo not given)	none
CC(/C=C1\SC(=S)N(NS(=O)(=O)c2ccc(C)cc2)C1=O)=C\c1ccccc1	MPTP block 54 (no result: WT yeast gro inh) | Rh123 counter 41
CCN1CCN(CC(=O)n2c3c(c4ccccc42)CC(C)CC3)CC1 (stereo not given)	MPTP block 78 | Rh123 counter inactive | MPTP swell DR 8.7 | MPTP cs DR inactive
O=S(=O)(c1ccccc1C(F)(F)F)N1C=CC(C(F)(F)F)=NCC1	none (no result: WT yeast gro inh)
Cc1cc(C)cc(N(C(=O)CNC(=O)c2cccs2)C(C(=O)NC2CCCC2)c2cccnc2)c1 (stereo not given)	none
CCNc1sc(C(=O)c2cccs2)c(N)c1C#N	none
O=C(CCc1nc2ccccc2c(=O)[nH]1)N1CCN(C/C=C/c2ccccc2)CC1	MPTP block 68 | Rh123 counter 49
CCCCN1C(=N)N([C@@H](CCC)CN2CCC[C@H]2CN2C(N)=NC[C@@H]2Cc2ccccc2)C[C@H]1[C@H](C)CC	MPTP block 81 (no result: CHOP inhibitor, EBV gp42 block, WT yeast gro inh) | Rh123 counter inactive
CN(C)c1cc[n+](CC(=O)Nc2ccc(Oc3ccccc3)cc2)cc1	MPTP block 70, WT yeast gro inh 76 | Rh123 counter 56
COc1ccc(-c2n[nH]c(C(F)(F)F)c2-c2cc3ccccc3o2)c(O)c1	CHOP inhibitor 105, NR3A LBD binder 15, MPTP block 55, WT yeast gro inh 94 | Rh123 counter 60
O=S(=O)(Nc1ncccn1)c1ccc(NC(=S)Nc2ccc(Cl)cc2)cc1	MPTP block 98 (no result: WT yeast gro inh) | Rh123 counter 96
S=C(NCc1ccco1)Nc1ccc(Oc2ccc(Cl)cc2)cc1	MPTP block 73 (no result: WT yeast gro inh) | Rh123 counter 90
Cc1ccc(OC/C(O)=C(\C#N)c2nc3ccccc3s2)cc1	MPTP block 73 | Rh123 counter 43
Cc1nc2ccccc2n1Cc1ccc(Br)cc1	MPTP block 93 (no result: CHOP inhibitor, EBV gp42 block, WT yeast gro inh) | Rh123 counter 96
CC(C)C1CC(C(=O)Nc2ccccc2)C(=O)O1 (stereo not given)	none (no result: CHOP inhibitor, EBV gp42 block, WT yeast gro inh)
CC1=CC(=O)C(C(C)C)=C/C1=N/OS(=O)(=O)c1ccccc1	CHOP inhibitor 106, MPTP block 96 (no result: WT yeast gro inh) | Rh123 counter 92
CCN(CC)c1nc(Nc2ccccc2)nc(Oc2ccc(=O)[nH]n2)n1	none
CC1(C)CC2CC(C)(CN2C(=O)C23CCC(C)(C(=O)C2)C3(C)C)C1 (stereo not given)	none
O=C(Nc1ccc([N+](=O)[O-])cc1)/C(=C/c1cccc([N+](=O)[O-])c1)NC(=O)C1CCCCC1	MPTP block 98 | Rh123 counter 75
O=C1CSC(=Nc2ccc(Cl)cc2)N1	none (no result: CHOP inhibitor, EBV gp42 block, WT yeast gro inh)
